The source of these data is PMC9214057 (Acta Pharmaceutica Sinica. B, 2022).

Residues, ends and D or L forms follow the SMILES beside them. *: point of attachment. Cbz = O=C(OCc1ccccc1)*

Assay [1] concerns PD-1/NFAT reporter-Jurkat cells. As to the kind of experiment: PD-L1 cell-based assay.
The subject of assay [2] is B16F10 tumor. Particulars: 60 mg/kg; cited from earlier work.
Assay [3] deals with human SCC-3 tumor. Particulars: 20 mg/kg; cited from earlier work.
Assay [4] concerns PD-L1. As to conditions: cited from earlier work.
The test system of assay [5] is hPD-L1 MC38 cells. As to the kind of experiment: PD-L1 expression and localisation by Western blotting / immunofluorescence. The format is cell-based, mouse. Particulars: 24 h. The gist of the method:
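hPD-L1 MC38 cells were exposed for 24 h. For immunofluorescence, cells on glass-bottom dishes were treated at 1 and 10 μmol/L, fixed, permeabilized, stained overnight with anti-PD-L1, then Alexa Fluor 488 secondary with DAPI, and imaged by confocal microscopy. For Western blotting, whole cells were treated at 0.1–10 μmol/L. Per lane, 60 μg protein was run on 10% SDS-PAGE and transferred to nitrocellulose. Primary antibody was 1:1000 overnight at 4 °C; β-actin or Na/K-ATPase served as loading control. Bands were quantified by densitometry.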

As for `COc1nc(OCc2cccc(-c3ccccc3)c2C)ccc1CNCCNC(C)=O` [BMS202], the “concentration required in the T cell activation assay” value in assay [1] is listed as “more than 10 μmol/L”. Further, in assay [2], the “inhibition rate in B16F10 tumor” value is recorded as 50.1%. Also, the “inhibition rate in humanized mouse-transplanted human SCC-3 tumor” value in assay [3] is 41%.
Consider `C[C@@H](O)[C@H](NC(=O)N[C@@H](CC(N)=O)c1nc([C@@H](N)CO)no1)C(=O)O` [CA-170], for which the “direct binding to PD-L1” value in assay [4] was “no direct binding”.
As for `CC(C)C[C@@H](C=O)NC(=O)[C@H](CC(C)C)NC(=O)[C@H](CC(C)C)NC(=O)OCc1ccccc1` [MG132] (Cbz-Leu-Leu-Leu-aldehyde), in assay [5], the “PD-L1 protein expression / distribution” value is listed as “increased”.
The same measure, in the same setting: for `CCN(CC)CCCC(C)Nc1ccnc2cc(Cl)ccc12` (stereo not drawn) [chloroquine] the value was “increased”.
